Measured values taken from PMC6360136 (Investigational new drugs, 2018).

How the values were obtained:
EC68 cells = assay: Cell viability assay; assay type: cell-based, human; details: EC68 primary pancreatic cancer cells, MTT, 48 h
EC46 cells = assay: Cell viability assay; assay type: cell-based, human; details: EC46 primary pancreatic cancer cells, MTT, 48 h
[1] = system: orthotopic pancreatic PDX tumor; assay: Ki-67 staining of PDX tumors; assay type: in vivo, NSG mice; details: PDX tumors at euthanasia, 0.25 mg/kg i.p. every other day, vs vehicle
In short: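 Orthotopic PDX mice received test compound 0.25 mg/kg i.p. or DMSO every other day. At endpoint, tumours were formalin-fixed and paraffin-embedded, and 5 micron sections were cut. Sections were stained for Ki-67 (proliferation) or by TUNEL (apoptosis). Ki-67 was scored as the average number of positive cells per high-power field by image analysis.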

## CC[C@H](C)[C@@H]1C(=O)N2CCC[C@@H]2C(=O)O[C@H](C(C)(C)C)C[C@@H](C)C[C@@H](O)C(C)(C)C2=N[C@H](CCC(=O)N[C@@H](Cc3ccc(OC)cc3)C(=O)N(C)[C@@H](C)C(=O)N1C)CS2 [Apra S10, apratoxin S10]
EC68 cells
  GI50: 0.35 nM
EC46 cells
  GI50: 0.32 nM
[1]
  decrease in the number of cells undergoing proliferation (Ki-67): > 50%
